Screening data deposited in PubChem BioAssay by several laboratories.
Compounds with a hit are over-represented: about 1.6% of the library has one in this group of screens.
ARFGAP1 inhibitor: inhibitors of rat ARFGAP1 GAP activity, primary screen, biochemical, fluorescence polarization, GDP tracer. ADP-ribosylation factor GTPase-activating protein 1 (Rattus norvegicus), Q62848. Arfgap1-stimulated ARF1 GTP hydrolysis, GDP FP detection. inhibition, % at 16.5 µM. actives 0.26% (n = 360,000). AID 651572, 2012;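 active = inhibition above a per-plate limit, mean inhibition of low control wells plus 3 SD, cut at about 25% in these data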
Target sequence (Q62848 1-136 limits assumed): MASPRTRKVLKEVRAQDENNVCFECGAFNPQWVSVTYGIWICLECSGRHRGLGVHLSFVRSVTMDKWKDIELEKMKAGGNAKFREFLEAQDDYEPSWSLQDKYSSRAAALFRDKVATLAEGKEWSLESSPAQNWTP
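System: truncated rat Arfgap1 GAP domain / Benchmarks: high control wells lacking Arfgap1, low control full reaction with DMSO / Times: compound-enzyme preincubation 20 min, reaction 120 min, detection 60 min, 25 °C / Repeats: one replicate per compound / Also added: human ARF1(Δ1-17)-GTP substrate / Measured by: Tracer-displacement fluorescence polarization with EDTA stop, 620/688 nm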
H9c2 protect: cardioprotection against H2O2-induced cell death, primary screen, uHTS, H9c2 cells, ATPLite luminescence; H9c2 cardiomyocytes, H2O2 injury protection, 2 h; protection from H2O2 cell death, % at 20 µM; actives 0.63% (n = 360,000); AID 588492, 2011;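 active = compounds giving at least 50% protection of heart cells from peroxide-induced death in the single-dose screen, raw or plate-pattern-corrected value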
ASAP1 inh: inhibitors of human ASAP1 ArfGAP activity, primary screen, biochemical, fluorescence polarization; Arf-GAP with SH3 domain, ANK repeat and PH domain-containing protein 1 (Homo sapiens), …; ASAP1-stimulated ARF1 GTP hydrolysis, GDP FP detection; inhibition, % at 16.5 µM; actives 0.19% (n = 360,000); in the data active = inhibition above about 25%
Neddylation inh: inhibitors of cullin neddylation, primary screen, biochemical, TR-FRET, uHTS, NAE and Ubc12 | NEDD8-conjugating enzyme Ubc12 (Homo sapiens) + NEDD8-activating enzyme E1 regulatory … | inhibition, % at 25 µM | actives 0.58% (n = 360,000) | AID 651699, 2012; in the data active = inhibition above about 36%
Neddyl conf: blockade of NEDD8 conjugation to cullin – biochemical, TR-FRET, single concentration, confirmation; shares compounds with Neddylation inh; TR-FRET cullin neddylation biochemical assay; calls only at 25 µM; actives 13% (n = 1,800); AID 652217, 2013; in the data active = inhibition above about 40%;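 also: neddylation substrate is the cullin 1 ring ligase complex with SKP2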
A number is an active result; - = inactive; . = no result given; + = active, no number.

SMILES | ARFGAP1 inhibitor | H9c2 protect | ASAP1 inh | Neddylation inh | Neddyl conf
COc1cc(OC)c(NC(=O)C(Sc2nc(C)cc(C)c2C#N)c2ccccc2)cc1Cl (stereo not drawn) | - | . | - | . | .
S=c1[nH]nc(-c2cc(-c3ccccc3)n[nH]2)n1/N=C/c1c(Cl)cccc1Cl | - | - | - | 49 | -
Oc1ccc(N=Nc2c(O)ccc3ccccc23)cc1 | - | - | - | - | .
O=C(NC1CCCCC1)c1cnn2c(C(F)(F)F)cc(-c3ccco3)nc12 | - | - | - | 42.5 | +
CCOC(=O)C1CCN(C(=O)COc2ccc3c(C)cc(=O)oc3c2)CC1 | - | - | - | 42.0 | -
COC(=O)[C@]12C[C@H](CC(=O)NCC3CCCCC3)C(=O)N(CCC3=CCCCC3)C1=C[C@H](COCc1ccccc1)O[C@@H]2C | - | . | - | . | .
COC(=O)COc1ccc2oc(=O)cc(-c3cc4cccc(OC)c4o3)c2c1 | - | - | - | 42 | -
CN(Cc1ccco1)C(=O)[C@@H](Cc1ccccc1)NC(=O)[C@H]1O[C@@H](n2ccc(=O)[nH]c2=O)[C@H](O)[C@@H]1O | - | . | - | . | .
CC1Cn2c(nnc2-c2cc3ccccc3cc2O)S1 (stereo not drawn) | - | - | - | 44.2 | -
CC(C)(C)c1ccc(C(=O)N2CCN(c3ccc(N4CCOCC4)nn3)CC2)cc1 | - | - | - | 52 | .
CSc1ccc(/C=C2\CCn3c2nc2cc(C(=O)O)ccc2c3=O)cc1 | - | - | - | 46 | +
O=C(O)[C@@H]1Cc2c([nH]c3ccccc23)C2CCC(=O)N21 (stereo partly drawn) | - | - | - | 52 | -
COc1ccc(-n2ncc3c(NCCCN4CCOCC4)ncnc32)cc1 | - | - | - | 42 | -
CCOC(=O)N1CCN(C(=O)CSc2ccc3nnc(-c4ccccn4)n3n2)CC1 | - | - | - | 44 | -
CCOc1cccc(C2C(C#N)=C(N)Oc3cc(C)[nH]c(=O)c32)c1OCC (stereo not drawn) | - | - | - | - | .
CCOc1ccc2[nH]c(=O)c(CN(Cc3ccco3)Cc3nnnn3Cc3ccccc3)cc2c1 | - | - | - | - | .
Cn1nc(C(=O)Nc2ccc(-n3cnnn3)cc2)c2ccccc2c1=O | - | - | - | - | .
C[C@]12Cc3ccccc3C1CC1=N[C@@H](C3CCCCC3)O[C@@]13C[C@@H]2C(=O)N3C1CCN(Cc2ccccc2)CC1 (stereo partly drawn) | - | . | - | . | .
COC(=O)c1ccc(/C=C2\CCn3c2nc2cc(C(=O)O)ccc2c3=O)cc1 | . | - | . | 55 | +
CN(CC(=O)Nc1ccc(F)c(F)c1F)C(=O)CCCc1nc2ccccc2c(=O)[nH]1 | - | - | - | - | .
Cc1cc(C(=O)N/N=C/c2cccs2)n[nH]1 | - | - | - | - | .
COc1ccc2oc(=O)c(-c3nnc(NCc4ccco4)s3)cc2c1 | - | - | - | 45.1 | -
COc1ccc(-n2ncc3c(NCc4ccco4)ncnc32)cc1 | - | - | - | - | .
COC(=O)[C@]12C[C@H](CC(=O)NCCCCc3ccccc3)C(=O)N(Cc3ccc4c(c3)OCO4)C1=C[C@H](COCc1ccccc1)O[C@@H]2C | - | . | - | . | .
COc1ccc(/C=C\c2cc(OC)c(OC)cc2CC[N+](C)(C)C)cc1OC | - | - | - | 43.1 | -
SMILES | ARFGAP1 inhibitor | H9c2 protect | ASAP1 inh | Neddylation inh | Neddyl conf
CCCCN(C)C(=O)c1cc2cc3ccc(OC)cc3nc2o1 | - | - | - | 58 | +
CCCCNC(=O)c1cc2nc(-c3ccccc3)cc(C(F)(F)F)n2n1 | - | - | - | . | .
O=C1CCCN1CCCNc1ncnc2c1cnn2-c1ccc(Cl)cc1 | - | - | - | - | .
CC(C)[C@H](NC(=O)c1cccs1)C(=O)N1CCC[C@H]1C(=O)NCc1ccccc1 | - | . | - | . | .
N#Cc1nc(-c2ccco2)oc1NCCN1CCOCC1 | - | - | - | 39 | -
COc1ccc(N2C(=O)c3[nH]nc(-c4ccccc4)c3C2c2cccc(C(F)(F)F)c2)cc1 (stereo not drawn) | - | . | - | . | .
COc1cccc(/C=N/NC(=O)CSc2cccc3cccnc23)c1 | - | - | - | 46.2 | -
COC(=O)c1ccc(NC(=O)COC(=O)c2cccc3c(=O)c(C)c(-c4ccccc4)oc23)cc1 | - | - | - | - | .
COc1cc(NC(=O)Cc2ccccc2)ccc1NC(=O)c1ccccc1 | - | - | - | 43.5 | -
O=C(NCc1cccs1)c1cccn2c(=O)c3sccc3nc12 | - | - | - | 42.5 | -
C[C@H]1COc2cc(NCCCN3CCOCC3)ccc2S(=O)(=O)N1 | - | . | - | . | .
